Assay outcomes as filed in PubChem BioAssay.
Only some compounds are listed: those with a hit (about 1.9% of all), similar ones and a draw of the others.
HGIII-sPLA2 inh = Inhibits HGIII-sPLA2 liposome hydrolysis, primary screen. hit rate 0.56% among 370,000. inhibition, % at 12.2 µM. Q9NZ20. QFRET BODIPY PC-A2 liposome hydrolysis, fluorescence;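 active = inhibition above mean plus 3 SD of compounds lying within the high and low control bounds, cut at about 19% in these data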;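 note: 0% = median of test compound wells and 100% = no enzyme DMSO wells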
TbMetRS inhib = blocks T. brucei methionyl-tRNA synthetase activity. purified T. brucei MetRS, ATP depletion, Kinase-Glo luminescence. inhibition, % at 11.9 µM. hit rate 0.4% among 360,000. AID 624268;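 active = inhibition above a per-plate cutoff of the control wells' mean inhibition plus 3 SD, cut at about 5.5% in these data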;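 note: 0% = DMSO wells median and 100% = median of wells with control inhibitor compound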
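Measured by: Kinase-Glo luciferase luminescence reporting remaining unconsumed ATP. Material: purified T. brucei MetRS enzyme. Doses: 11.9 µM compound single dose, 0.9% DMSO. Medium: HEPES buffer containing pyrophosphatase, BSA, spermine, DTT. Times: 15 min preincubation, 2 h reaction, all 25 °C. Reagent: methionine, ATP and bulk E. coli tRNA.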
PLCg1 inh = blocks human PLC-gamma1 enzyme activity; P19174; hit rate 0.84% among 370,000; inhibition, % at 12.2 µM; purified PLC-gamma1, fluorogenic substrate, fluorescence; in the data active = inhibition above about 9.5%
PLC-beta3 inh = blocks human PLC-beta3 enzyme activity | Purified PLC-beta3, fluorogenic substrate, fluorescence | inhibition, % at 12.2 µM | hit rate 0.18% among 370,000; in the data active = inhibition above about 11%;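 note: 0% = median of compound wells on plate and 100% = full blocker control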
Target sequence (Q01970 whole entry, looked up): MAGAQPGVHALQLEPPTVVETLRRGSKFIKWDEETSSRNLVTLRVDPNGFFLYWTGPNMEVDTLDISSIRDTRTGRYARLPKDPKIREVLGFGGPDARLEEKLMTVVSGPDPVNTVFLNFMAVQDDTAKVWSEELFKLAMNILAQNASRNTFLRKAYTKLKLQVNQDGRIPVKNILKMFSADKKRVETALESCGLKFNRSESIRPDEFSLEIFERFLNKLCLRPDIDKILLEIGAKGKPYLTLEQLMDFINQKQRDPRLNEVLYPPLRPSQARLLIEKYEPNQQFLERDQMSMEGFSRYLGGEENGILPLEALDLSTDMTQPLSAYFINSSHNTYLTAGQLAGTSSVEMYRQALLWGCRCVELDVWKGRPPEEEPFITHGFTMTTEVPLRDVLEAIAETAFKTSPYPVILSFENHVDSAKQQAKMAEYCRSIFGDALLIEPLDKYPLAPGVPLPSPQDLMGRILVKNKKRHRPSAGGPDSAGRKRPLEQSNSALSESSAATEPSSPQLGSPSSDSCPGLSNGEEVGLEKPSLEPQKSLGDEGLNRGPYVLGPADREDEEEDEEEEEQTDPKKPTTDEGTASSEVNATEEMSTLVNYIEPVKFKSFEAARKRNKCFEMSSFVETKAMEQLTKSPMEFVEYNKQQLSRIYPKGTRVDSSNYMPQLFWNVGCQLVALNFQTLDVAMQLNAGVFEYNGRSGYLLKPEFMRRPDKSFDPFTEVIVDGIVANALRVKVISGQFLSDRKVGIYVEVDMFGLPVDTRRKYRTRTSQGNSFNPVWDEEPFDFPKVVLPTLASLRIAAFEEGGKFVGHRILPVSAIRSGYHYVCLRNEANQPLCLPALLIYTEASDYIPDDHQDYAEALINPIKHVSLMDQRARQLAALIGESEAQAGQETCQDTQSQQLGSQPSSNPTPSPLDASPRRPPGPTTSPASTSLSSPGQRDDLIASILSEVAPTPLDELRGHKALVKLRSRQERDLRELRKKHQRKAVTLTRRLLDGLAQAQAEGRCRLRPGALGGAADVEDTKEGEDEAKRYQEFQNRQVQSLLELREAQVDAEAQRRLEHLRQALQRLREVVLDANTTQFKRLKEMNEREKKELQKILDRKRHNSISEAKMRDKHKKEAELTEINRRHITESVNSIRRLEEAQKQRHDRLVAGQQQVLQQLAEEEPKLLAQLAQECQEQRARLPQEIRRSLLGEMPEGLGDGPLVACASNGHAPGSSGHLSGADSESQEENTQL
sPLA2 confirm = human GIII-sPLA2 inhibition, confirmation; inhibition, % at 12.2 µM; recombinant hGIII-sPLA2, BODIPY PC-A2 QFRET fluorescence; AID 743280; hit rate 34% among 2,000; shares compounds with HGIII-sPLA2 inh;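 active = mean inhibition across triplicates above the hit cutoff set in the earlier primary screen, cut at about 19% in these data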;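 note: 0% = enzyme with DMSO and 100% = DMSO wells lacking enzyme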
535nm interf = optically interferes with 535nm fluorescence in sPLA2 counter-screen | hit rate 8.5% among 2,000 | inhibition, % at 12.2 µM | AID 743282 | shares compounds with HGIII-sPLA2 inh | BODIPY FL product fluorescence interference, QFRET;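 active = average inhibition above the solvent-only control mean plus 3 SD, cut at about 6% in these data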;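 note: 0% = DMSO with substrate plus product and 100% = DMSO with substrate alone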
BODIPY interf DR = counter-screen for HGIII-sPLA2 inhibitors: 535nm fluorescence interference, dose response; shares compounds with HGIII-sPLA2 inh; BODIPY FL product fluorescence interference, cell-free; IC50, µM; 240 tested, under 10 active; AID 743455;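 active = IC50 at or below 10 µM; inactive = IC50 above 10 µM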
The depositor's hits bear a star; i = inactive; . = no result shown.

SMILES | HGIII-sPLA2 inh | TbMetRS inhib | PLCg1 inh | PLC-beta3 inh | sPLA2 confirm | 535nm interf | others
Cc1ccc(Cn2c(-c3nonc3N)nc3ccccc32)cc1 | -5.9 | -1.7 | -2.4 | -6.0 | . | .
Cc1cccc(NC(=S)NNC(=O)c2nn(C)cc2Cl)c1 | 37.4* | 0.1 | -0.2 | -3.7 | 42.8* | 0.6 | BODIPY interf DR=>122
CCOC(=O)N1CCN(S(=O)(=O)c2ccc(C(=O)NNc3nc4c(C)cc(C)cc4s3)cc2)CC1 | 59.7* | 0.0 | -111.1 | -141.7 | 45.3* | -2.5 | BODIPY interf DR=>122
CS(=O)(=O)N1CCCC(C(=O)NCc2ccco2)C1 (stereo not given) | 19.6* | -1.0 | 9.0 | 2.0 | -1.3 | -4.0
Cc1cc(C)c2nc(NNC(=O)c3ccc(S(=O)(=O)N4CCCCC4)cc3)sc2c1 | 45.8* | -0.7 | -124.5 | -136.1 | 53.4* | -2.4 | BODIPY interf DR=>122
C=CCN1C(=O)[C@@H](CC(=O)NCCCOC)[C@]2(C(=O)OC)CCCCC=C12 | 1.1 | . | 1.9 | -0.7 | . | .
Cc1ccc(C)c(NC(=S)N/N=C/C(C)c2ccccc2)c1 (stereo not given) | 21.5* | -0.5 | 3.3 | -8.0 | 13.9 | 0.3
O=C(C(=Cc1ccc(F)cc1)c1ccccc1)c1ccc(O)cc1 | -38.6 | -0.4 | -1.3 | 1.4 | . | .
OC(CNCCNc1ncccc1C(F)(F)F)Cn1ccc2ccccc21 (stereo not given) | -1.7 | -0.2 | 0.2 | -6.7 | . | .
CCN(CC)c1ccc(C=Nn2c(C)nnc2C)cc1 | 10.5 | . | 6.1 | 2.6 | . | .
COC(CNC(=O)[C@H](Cc1c[nH]c2ccccc12)NC1(C(=O)NCc2ccccc2)CCCCC1)OC | -55.4 | . | -0.5 | 1.7 | . | .
COc1ccc(C)cc1NCc1ccc([N+](=O)[O-])cc1 | 19.5* | -0.4 | 2.0 | -5.2 | 14.8 | -1.9
CC(=O)C1=C(C)N(Cc2ccc(Cl)cc2)C(=S)NC1c1ccc(Cl)cc1 (stereo not given) | 11.5 | . | 7.7 | -0.8 | . | .
COc1ccc(N(C(=O)c2cccc(OC)c2OC)C2C=CS(=O)(=O)C2)cc1 (stereo not given) | 23.8* | 0.0 | -3.4 | -1.6 | 7.5 | -4.2
CC(=O)c1ccc(OCC(O)CN2CCN(CC(O)COc3ccc(C(C)=O)cc3)CC2)cc1 (stereo not given) | -0.3 | 0.2 | 3.9 | 2.6 | . | .
CCCCCNC(=O)C(c1cccc2ccccc12)n1c(=O)c(-c2ccco2)nc2ccccc21 (stereo not given) | 22.4* | -0.7 | -25.3 | -34.1 | 6.7 | -13.5
COc1cccc(C(Nc2ccccc2)c2ccc3ccc(C)nc3c2O)c1 (stereo not given) | 21.5* | -0.3 | -5.5 | -1.1 | 5.2 | 8.3*
Cc1nc(C(F)(F)F)ccc1C(=O)N1CCC1(C)C(=O)NS(=O)(=O)c1cccc(F)c1 (stereo not given) | -2.3 | -0.3 | 0.4 | 3.0 | . | .
Cc1cc2c(c(=O)o1)[C@@]1(C(=O)Nc3ccccc31)C1=C(CCCC1=O)O2 | 1.1 | . | 0.3 | -1.9 | . | .
Cc1ccc(NC(=S)NNC(=O)c2nn(C)cc2Cl)cc1 | 33.5* | 0.5 | 3.0 | 0.5 | 44.0* | 1.9 | BODIPY interf DR=>122
Cc1nn(-c2ccccc2)c(C)c1C(=O)OCC(=O)N(C)C1CCS(=O)(=O)C1 (stereo not given) | 19.9* | 1.7 | 1.1 | -6.5 | -0.8 | -8.4
Cc1[nH]c2ccc(-c3n[nH]c(=S)n3C)cc2c1C | 21.0* | -0.8 | -3.6 | -3.5 | 26.4* | 3.6
CC(C)(C)N1Cc2nnn(Cc3ccccc3)c2-c2ccccc2S1(=O)=O | 8.2 | . | 3.3 | 1.2 | . | .
COC(=O)[C@]12C[C@H](CC(=O)NCc3cccs3)C(=O)N(CCc3ccc(OC)c(OC)c3)C1=C[C@H](C1CCCC1)O[C@@H]2C | -15.4 | . | 0.1 | -2.7 | . | .
CCOc1ccccc1NC(=O)CSc1nc(=O)n(Cc2ccccn2)c2c1CCC2 | 5.0 | -0.1 | -0.6 | -5.0 | . | .
SMILES | HGIII-sPLA2 inh | TbMetRS inhib | PLCg1 inh | PLC-beta3 inh | sPLA2 confirm | 535nm interf | others
CC(C)n1c(SCC(=O)Nc2ccccc2)nc2c1c(=O)[nH]c(=O)n2C | -3.5 | -0.3 | 2.6 | -8.2 | . | .
O=C(CCn1nnc(-c2cccs2)n1)NCc1cccs1 | 1.8 | . | 0.8 | 0.5 | . | .
Nc1nc(Nc2ccc(Cl)cc2)nc2ccccc12 | -16.6 | 4.3 | -6.3 | -16.7 | . | .
COc1ccc(CN2C(=O)[C@@](O)(c3cccn3C)c3cc(Br)ccc32)cc1 | -13.7 | . | 3.4 | 2.7 | . | .
O=C(Nc1ccc(N2CCCC2)cc1)c1cccc(Cl)c1 | 24.4* | -0.5 | -1.5 | -11.5 | 25.3* | -1.1
Cc1cc(N2CCCC2)ccc1NC(=O)COc1cccc(C(F)(F)F)c1 | 21.8* | -0.2 | 2.4 | -7.6 | 35.2* | 2.9 | BODIPY interf DR=>122
CC(C)(C)C(=O)NC(=S)Nc1sc2c(c1C#N)CCCCC2 | 21.6* | -0.8 | 0.0 | -4.0 | 17.1 | 3.7
CCOC(=O)CNc1ncc([N+](=O)[O-])cc1C#N | 21.6* | -0.5 | 5.3 | 1.1 | -2.9 | -8.5
O=C(CSc1nnc(-c2ccccc2F)n1Cc1ccco1)Nc1ccccc1-c1ccccc1 | -4.2 | . | 0.7 | -1.5 | . | .
Cc1ccc(S(=O)(=O)N2CCOCC2)cc1-c1n[nH]c(=S)n1-c1ccccc1 | 23.2* | -0.5 | 5.2 | -6.0 | 10.8 | -1.4
COc1ccc(OC)c(NC(=O)COC(=O)CCCN=C2NS(=O)(=O)c3ccccc32)c1 | 20.4* | -0.2 | 0.2 | -0.8 | 6.5 | -13.1
Cc1ccccc1NC(=O)c1c(C)[nH]c(=S)c(C#N)c1-c1ccco1 | 20.5* | -0.5 | -29.2 | -33.7 | 20.5* | 2.1
COC(=O)c1ccccc1NC(=O)Nc1ccc2c(c1)OCO2 | 2.8 | -0.4 | 0.6 | 1.7 | . | .
O=C(c1ccc(CS(=O)Cc2cccc(Cl)c2)o1)N1CCN(c2ccc(F)cc2)CC1 (stereo not given) | -4.9 | -0.1 | -3.4 | 0.8 | . | .
CCN(CC)CCn1c(NS(=O)(=O)c2ccc(C)cc2)nc2ccccc21 | -4.5 | -0.3 | 2.4 | -2.9 | . | .
Cc1cccc(C)c1NC(=O)C(c1ccc(-c2ccccc2)cc1)n1c(=O)c(-c2ccco2)nc2ccccc21 (stereo not given) | 20.3* | 0.8 | -15.7 | -33.6 | 12.6 | -12.0
N=C(N)SCc1ccc(Cl)cc1Cl | 38.8* | -1.2 | 3.8 | 3.5 | 1.0 | -8.1
Cc1ccc(NC(=O)C2CCCO2)cc1[N+](=O)[O-] (stereo not given) | 20.5* | -0.9 | 3.6 | -10.7 | 0.8 | -1.7
O=C(CCl)NNC(=O)c1c(O)c2ccccc2[nH]c1=O | 22.7* | 0.0 | -2.5 | -9.9 | 3.9 | -3.8
COCCN1C(=O)c2ccccc2C1c1nc2ccccc2[nH]1 (stereo not given) | 12.2 | 4.2 | 3.7 | -1.7 | . | .
Cc1ccc(NC(=O)OC2CCC23CCCCC3)cc1 (stereo not given) | 8.4 | . | 0.2 | 0.0 | . | .
Nc1ccn([C@@H]2O[C@H](C(=O)N[C@H](Cc3ccccc3)C(=O)NCc3cccc4c3OCO4)[C@@H](O)[C@H]2O)c(=O)n1 | 4.6 | . | -1.1 | 3.2 | . | .
CCCCCn1c(=NC(=O)c2cccnc2)c(C#N)cc2c(=O)n3cccc(C)c3nc21 | 19.7* | 0.0 | -86.3 | -133.0 | 0.5 | -4.2
Cc1ccc(NC(=S)NNC(=O)c2nnn(-c3ccccc3)c2C)cc1 | 36.1* | -0.2 | 6.0 | 1.4 | 31.1* | -3.3 | BODIPY interf DR=>122
CSc1nc2c(c(=O)[nH]1)CCCC2 | -4.0 | 0.1 | -2.4 | -0.3 | . | .
S=c1nn[nH]c2ccccc12 | 23.1* | -0.4 | 8.1 | 3.7 | 10.3 | -0.7
CCCCCCNC(=O)C1CSCCS(=O)(=O)N1Cc1ccc(F)cc1 (stereo not given) | 5.1 | . | 1.6 | 4.7 | . | .
CCN(CC)CCN1CCn2c3c(c4cc(C)ccc42)CCCC31 (stereo not given) | 22.7* | -0.3 | -327.7 | -350.9 | 10.4 | -20.0
